ChEMBL document CHEMBL1122094, “Novel orally active inhibitors of passive cutaneous anaphylaxis in rats: N-[2-(4-pyridinyl)-4-pyrimidinyl]ureas and dialkyl [[[2-(4-pyridinyl)-4-pyrimidinyl]amino]methylene]malonates” (1982)

What was measured:
Rattus norvegicus [1] = species on record: Rattus norvegicus; experiment: Antiallergic potency against IgE-mediated passive cutaneous anaphylaxis (PCA) in rats; type: functional
How it was run: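 Multiple-dose oral tests were run alongside aminophylline in female Sprague–Dawley rats (90–125 g). Bluing diameters were recorded 30 min after challenge, and activity was taken as the rightward shift of the antibody dose-response curve.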

Rattus norvegicus [2] = species on record: Rattus norvegicus; experiment: Antiallergic activity against IgE-mediated passive cutaneous anaphylaxis (PCA) in rats; type: functional
How it was run: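 Female Sprague–Dawley rats (90–125 g), fasted overnight, were sensitized with id injections of graded concentrations of IgE against egg albumin. Compound was given orally at 100 mg (base)/kg in 0.5% gum tragacanth to 4 rats, 1 h before challenge. Skin bluing diameters were read 30 min later, and the shift of the antibody dose-response curve to the right was expressed in multiples of antibody concentration.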

| Structure (SMILES) | Potency (Rattus norvegicus [1]) | PCA shift (Rattus norvegicus [2]) |
| --- | --- | --- |
| CCNC(=O)Nc1ccnc(-c2ccncc2)n1 | 7 | >10 |
| CC(C)NC(=O)Nc1ccnc(-c2cc[n+]([O-])cc2)n1.CS(=O)(=O)O.CS(=O)(=O)O | 1.8 | 5.4 |
| CCCCN(C(=O)NC(C)C)c1ccnc(-c2ccncc2)n1.CS(=O)(=O)O.CS(=O)(=O)O | – | 4.2 |
| CC(C)(C)CC(=O)Nc1ccnc(-c2ccncc2)n1 | – | 2.2 |
| CN(C(=O)NC(C)(C)C)c1ccnc(-c2ccncc2)n1 | – | 4 |
| Cc1cnc(-c2ccncc2)nc1NC(=O)NC(C)(C)C | – | 3.5 |
| CC(C)(C)Nc1ccnc(-c2ccncc2)n1 | – | 1.5 |
| CCN(CC)C(=O)Nc1ccnc(-c2ccncc2)n1 | – | 8.9 |
| Cc1cc(N)nc(-c2ccncc2)n1 | – | 10.2 |
| CC(C)C(=O)Nc1ccnc(-c2ccncc2)n1 | – | 2.3 |
| CC(C)NC(=O)Nc1ccnc(-c2cccnc2)n1 | 1.6 | >10 |
| CN(C)c1ccnc(-c2ccncc2)n1 | – | 1.5 |
| CS(=O)(=O)O.CS(=O)(=O)O.Cc1cc(NN)nc(-c2ccncc2)n1 | – | 2 |
| CCO/C(O)=C(C#N)\C(C)=N\c1ccnc(-c2ccncc2)n1 | – | 5 |
| CC(C)CC(=O)Nc1ccnc(-c2ccncc2)n1 | – | 5 |
| CC(C)(C)NC(=O)Nc1ccnc(-c2ccncc2)n1 | 3.9 | >10 |
| CCOC(=O)C(/C=N/c1cc(C)nc(-c2ccncc2)n1)=C(/O)OCC | – | 7.8 |
| Cc1cc(O)nc(-c2ccncc2)n1 | – | 2.8 |
| COC(=O)C(/C=N/c1ccnc(-c2ccncc2)n1)=C(\O)OC | 5.8 | >10 |
| Nc1ccnc(-c2ccccn2)n1 | – | 2.5 |

| Structure (SMILES) | Potency (Rattus norvegicus [1]) | PCA shift (Rattus norvegicus [2]) |
| --- | --- | --- |
| CCNC(=O)Nc1ccnc(-c2cccnc2)n1 | 4.8 | >10 |
| Nc1ccnc(-c2cccnc2)n1 | – | 4.2 |
| CCOC(=O)C(/C=N/c1ccnc(-c2ccncc2)n1)=C(\O)OCC | 2.4 | >10 |
| CC(C)(C)NC(=O)Nc1ccnc(-c2ccccn2)n1 | – | 4.5 |
| Nc1ccnc(-c2ccncc2)n1 | – | 8.6 |
| Cc1cc(N(C)C)nc(-c2ccncc2)n1.Cl.Cl | – | 5 |
| CCN(CC)c1cc(C)nc(-c2ccncc2)n1.Cl.Cl | – | 2.2 |
| CCC(CC)NC(=O)Nc1ccnc(-c2ccncc2)n1.CS(=O)(=O)O.CS(=O)(=O)O | – | 6.4 |
| CCCCNC(=O)Nc1ccnc(-c2cccnc2)n1 | – | 8.5 |
| Nc1ccnc(-c2cc[n+]([O-])cc2)n1 | – | 3.8 |
| CC(C)NC(=O)Nc1ccnc(-c2ccncc2)n1 | 2.4 | >10 |
| CCOC(=O)C(/C=N/c1ccnc(-c2cccnc2)n1)=C(\O)OCC | 0.8 | >10 |
| CNc1cc(C)nc(-c2ccncc2)n1 | – | 4.9 |
| Cc1cc(Cl)nc(-c2ccncc2)n1 | – | 1.4 |
| CC(=O)C(=CNc1ccnc(-c2ccncc2)n1)C(C)=O | – | 5.6 |
| CCOC(=O)C(/C=N/c1ccnc(-c2ccccn2)n1)=C(\O)OCC.CS(=O)(=O)O | – | 4.1 |
| CC(C)(C)NC(=O)Nc1ccnc(-c2cc[n+]([O-])cc2)n1 | – | 1.5 |
| CCCCNc1ccnc(-c2ccncc2)n1 | – | 7.6 |
| CCCNC(=O)Nc1ccnc(-c2ccncc2)n1 | – | >10 |
| CCNc1ccnc(-c2ccncc2)n1 | – | 8.4 |

| Structure (SMILES) | Potency (Rattus norvegicus [1]) | PCA shift (Rattus norvegicus [2]) |
| --- | --- | --- |
| CC(C)(C)NC(=O)Nc1ccnc(-c2cccnc2)n1 | – | 5.8 |
| CCCCNC(=O)Nc1ccnc(-c2ccncc2)n1 | 2.4 | >10 |
| CC(C)Nc1ccnc(-c2ccncc2)n1 | – | 9 |
| CCO/C(O)=C(C#N)\C=N\c1ccnc(-c2ccncc2)n1 | – | 9.4 |
| CC(C)(C)C(=O)Nc1ccnc(-c2ccncc2)n1 | – | 4.2 |
| CC1(C)OC(=O)C(/C=N/c2ccnc(-c3ccncc3)n2)=C(O)O1 | – | 2.2 |
| Cc1cc(N(CCO)CCO)nc(-c2ccncc2)n1 | – | 6.3 |
| NC(=O)Nc1ccnc(-c2ccncc2)n1 | – | 4.8 |
| CC(C)(C)CNC(=O)Nc1ccnc(-c2ccncc2)n1 | – | 2.2 |
| CNc1ccnc(-c2ccncc2)n1 | – | 7.4 |
| CC(C)NC(=O)N(C)c1ccnc(-c2ccncc2)n1 | – | >10 |
| CC(=O)Nc1ccnc(-c2ccncc2)n1 | – | 1.7 |
| CC(C)(C)OC(=O)Nc1ccnc(-c2ccncc2)n1 | – | 1.6 |
| CNC(=O)Nc1ccnc(-c2ccncc2)n1 | 3.8 | >10 |
| CC(C)(CO)NC(=O)Nc1ccnc(-c2ccncc2)n1 | 1 | >10 |
| CCCCCC(=O)Nc1ccnc(-c2ccncc2)n1 | – | 7 |
| CCCCOC(=O)Nc1ccnc(-c2ccncc2)n1 | – | 3 |
| COC(=O)C(/C=N/c1ccnc(-c2cccnc2)n1)=C(\O)OC | 2.9 | >10 |
| CCO/C(O)=C(\C=N\c1ccnc(-c2ccncc2)n1)C(C)=O | – | 2.9 |
| Cc1cc(NC(=O)NC(C)(C)C)nc(-c2ccncc2)n1 | – | 3.2 |
